Test [1] addresses Cannabinoid receptor 2 (Homo sapiens) (UniProt P34972). In words: Intrinsic activity at CB2 receptor in human HL60 cells assessed as upregulation of phosphorylated ERK1/2 expression at 50 nM after 15 mins by Western blotting analysis in presence of CB2 receptor antagonist AM630. Format: cell-based. The note with it: HL-60. In outline:
(§1)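 HL-60 cells were pre-treated 5 min with CB2 antagonist AM630 (75 nM), then exposed 15 min to agonist in medium with 1% DMSO. Phospho-ERK1/2 in cell lysates was measured by western blot with anti-phospho-ERK1/2 clone AW39R. Controls were AM630 alone and agonist without pre-treatment. Results given as mean percentage of vehicle (100%) ± SEM.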
(In general: In western blotting, separated proteins are transferred to a membrane and probed.)

Test [2] is filed under the species Mus musculus. Nature of the test: Selectivity ratio of Ki for CB1 receptor in CD1 mouse cerebellum-less brain homogenate to Ki for CB2 receptor in CD1 mouse spleen homogenate. Format: tissue-based. In outline: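 Ki measured in two assays. CB1 used male CD1 mouse brain (minus cerebellum) membranes and CB2 used spleen membranes, each with 0.5-1.0 nM [3H]-CP-55,940 for 1 h at 30 °C in TME buffer pH 7.4. IC50 converted by Cheng-Prusoff. Each Ki comes from five independent triplicate experiments, and the line is the ratio of the two Ki values.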

For test [3], the target named is Cannabinoid receptor 2 (Homo sapiens) (UniProt P34972). In words: Intrinsic activity at CB2 receptor in human HL60 cells assessed as upregulation of phosphorylated ERK1/2 expression at 50 nM after 15 mins by Western blotting analysis relative to control. The test is classed as cell-based. As to conditions: HL-60. In outline:
(§2)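 HL-60 human promyelocytic leukaemia cells were treated for 15 min with compounds in culture medium with 1% DMSO. Cells were pelleted, washed in PBS and lysed at 4 °C. Phospho-ERK1/2 in total extracts was detected by western blot with anti-phospho-ERK1/2 clone AW39R and chemiluminescence. Results expressed as mean percentage of vehicle (100%) ± SEM.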

Test [4] concerns the target Cannabinoid receptor 1 (Mus musculus, UniProt P47746). In words: Displacement of [3H]-CP-55,940 from CB1 receptor in CD1 mouse cerebellum-less brain homogenate after 1 hr by liquid scintillation counting analysis. The test is classed as tissue-based. In a few lines: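 Membranes from brain (minus cerebellum) of male CD1 mice, homogenised in ice-cold TME buffer (50 mM Tris-HCl, 1 mM EDTA, 3.0 mM MgCl2, pH 7.4), incubated with 0.5-1.0 nM [3H]-CP-55,940 for 1 h at 30 °C with fatty acid-free BSA. Non-specific binding defined with CP-55,940. Filtration, then scintillation counting. Triplicates in five independent assays; IC50 from sigmoid fit, converted to Ki by Cheng-Prusoff.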
(In a radioligand displacement assay an active substance lowers the binding of a labelled ligand.)

Test [5] has as its target Cannabinoid receptor 2 (Homo sapiens) (UniProt P34972). In words: Intrinsic activity at CB2 receptor in human HL60 cells assessed as upregulation of phosphorylated ERK1/2 expression at 10 nM after 15 mins by Western blotting analysis in presence of CB2 receptor antagonist AM630. Format: cell-based. As to conditions: HL-60. In outline:
as §1

For test [6] the target is unchanged. In words: Intrinsic activity at CB2 receptor in human HL60 cells assessed as upregulation of phosphorylated ERK1/2 expression at 10 nM after 15 mins by Western blotting analysis relative to control. Format: cell-based. The note with it: HL-60. In outline: as §2
For test [7], the target named is Cannabinoid receptor 2 (Mus musculus, UniProt P47936). In words: Displacement of [3H]-CP-55,940 from CB2 receptor in CD1 mouse spleen homogenate after 1 hr by liquid scintillation counting analysis. Format: tissue-based. In outline: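 Male CD1 mice killed by cervical dislocation; spleen homogenised in 20 vol ice-cold TME buffer (50 mM Tris-HCl, 1 mM EDTA, 3.0 mM MgCl2, pH 7.4), spun 1086 × g then 45,000 × g. Membranes incubated with 0.5–1.0 nM [3H]CP-55,940, 1 h, 30 °C, with 5 mg/mL fatty-acid-free BSA; nonspecific binding defined with CP-55,940. Filtration stop. Triplicates, five independent assays. Sigmoid fit for IC50, then Cheng-Prusoff Ki.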
Sequence of Cannabinoid receptor 2 (P47936 whole entry): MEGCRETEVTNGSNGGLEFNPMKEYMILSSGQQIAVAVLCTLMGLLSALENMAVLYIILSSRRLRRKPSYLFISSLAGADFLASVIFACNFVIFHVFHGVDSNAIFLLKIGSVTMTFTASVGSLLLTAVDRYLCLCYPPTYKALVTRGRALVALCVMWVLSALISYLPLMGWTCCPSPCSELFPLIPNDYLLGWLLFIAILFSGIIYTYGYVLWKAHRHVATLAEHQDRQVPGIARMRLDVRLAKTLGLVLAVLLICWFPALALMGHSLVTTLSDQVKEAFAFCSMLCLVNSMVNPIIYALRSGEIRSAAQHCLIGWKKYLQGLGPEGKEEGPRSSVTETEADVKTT

The target of test [8] is Cannabinoid receptor 2 (Homo sapiens) (UniProt P34972). Nature of the test: Intrinsic activity at CB2 receptor in human HL60 cells assessed as upregulation of phosphorylated ERK1/2 expression at 75 nM after 15 mins by Western blotting analysis relative to control. The note with it: HL-60. Format: cell-based. In a few lines:
as §2

Test [9] has the same target. Nature of the test: Intrinsic activity at CB2 receptor in human HL60 cells assessed as upregulation of phosphorylated ERK1/2 expression at 75 nM after 15 mins by Western blotting analysis in presence of CB2 receptor antagonist AM630. The note with it: HL-60. The test is classed as cell-based. In outline: as §1
The species named for test [10] is Homo sapiens. In words: Selectivity ratio of Ki for CB1 receptor (unknown origin) to Ki for CB2 receptor (unknown origin).
The target in test [11] is Cannabinoid receptor 2 (Homo sapiens) (UniProt P34972). Nature of the test: Intrinsic activity at CB2 receptor in human HL60 cells assessed as upregulation of phosphorylated ERK1/2 expression at 5 nM after 15 mins by Western blotting analysis in presence of CB2 receptor antagonist AM630. The test is classed as cell-based. As to conditions: HL-60. In a few lines: as §1
Sequence of Cannabinoid receptor 2 (Homo sapiens) (P34972 whole entry): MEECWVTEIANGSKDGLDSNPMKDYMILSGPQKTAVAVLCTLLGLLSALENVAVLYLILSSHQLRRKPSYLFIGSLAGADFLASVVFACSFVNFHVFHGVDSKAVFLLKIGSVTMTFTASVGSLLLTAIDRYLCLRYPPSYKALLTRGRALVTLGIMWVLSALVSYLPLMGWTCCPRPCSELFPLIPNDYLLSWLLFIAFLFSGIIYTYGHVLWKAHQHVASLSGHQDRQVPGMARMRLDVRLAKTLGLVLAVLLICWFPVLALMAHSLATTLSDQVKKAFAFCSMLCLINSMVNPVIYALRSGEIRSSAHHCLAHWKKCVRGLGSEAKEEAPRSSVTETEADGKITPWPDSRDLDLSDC

The target is the same in test [12]. In words: Intrinsic activity at CB2 receptor in human HL60 cells assessed as upregulation of phosphorylated ERK1/2 expression at 5 nM after 15 mins by Western blotting analysis relative to control. Format: cell-based. The note with it: HL-60. In a few lines: as §2

Results on 12 compounds are retold here after ChEMBL document CHEMBL3286155, “Tricyclic pyrazoles. Part 6. Benzofuro[3,2-c]pyrazole: a versatile architecture for CB2 selective ligands” (Eur J Med Chem, 2014).

Calls of active or inactive are those of the source. No cut-off for these calls is given here.

Sequence of Cannabinoid receptor 1 (P47746 whole entry): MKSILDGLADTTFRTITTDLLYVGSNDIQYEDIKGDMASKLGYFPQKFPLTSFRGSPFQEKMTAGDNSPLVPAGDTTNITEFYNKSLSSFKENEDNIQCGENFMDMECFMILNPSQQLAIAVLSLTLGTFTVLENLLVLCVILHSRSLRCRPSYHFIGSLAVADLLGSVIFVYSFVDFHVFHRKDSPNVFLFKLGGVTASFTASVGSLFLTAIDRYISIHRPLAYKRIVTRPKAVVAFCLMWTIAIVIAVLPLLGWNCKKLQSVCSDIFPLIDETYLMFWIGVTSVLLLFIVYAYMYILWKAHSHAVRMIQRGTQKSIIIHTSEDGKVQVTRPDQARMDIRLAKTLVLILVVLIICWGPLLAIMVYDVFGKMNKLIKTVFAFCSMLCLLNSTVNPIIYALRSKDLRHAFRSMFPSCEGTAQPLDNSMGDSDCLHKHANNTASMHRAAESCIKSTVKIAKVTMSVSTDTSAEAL

Consider `Cc1ccc2c(c1)oc1c(C(=O)NN3CCCCC3)nn(-c3ccc(Cl)cc3Cl)c12`, for which, in test [1], the Intrinsic activity result is “inactive”. For the same compound, the Ratio Ki in test [2] worked out at 139. Besides, the Intrinsic activity in [3] was 205%.
A word on the Ki: it is a measure of affinity in units of concentration, obtained from inhibition or displacement. Read a low Ki as higher affinity. Turning to `Cc1ccc2c(c1)oc1c(C(=O)N[C@H]3C4(C)CCC(C4)C3(C)C)nn(-c3ccc(Cl)cc3Cl)c12` (stereo not given in full), the Ratio Ki in [2] came out at 103. The inhibition constant Ki in test [4] is 257 nM; in test [7], 2.5 nM. Moreover, the Intrinsic activity result in [5] is “inactive”. Also, the Intrinsic activity in [6] is 200%.
Take `Cc1ccc2c(c1)oc1c(C(=O)NN3CCOCC3)nn(-c3ccc(Cl)cc3Cl)c12`: in [8], the Intrinsic activity is 178%. Also, the Ratio Ki in test [2] was found to be 108. In addition, the Intrinsic activity result in [9] is “inactive”.
`Cc1ccc2c(c1)oc1c(C(=O)N[C@H]3CC4CC[C@]3(C)C4(C)C)nn(-c3ccc(Cl)cc3Cl)c12`: the Ratio Ki in test [2] was found to be 134. The Ki in test [4] worked out at 469 nM; in test [7] it was 3.5 nM. Moreover, in test [5], the Intrinsic activity result is “inactive”. Further, in test [6], the Intrinsic activity came out at 189%.
`Cc1ccc2c(c1)Cc1c(C(=O)NN3CCCCC3)nn(-c3ccc(Cl)cc3Cl)c1-2`: the Ratio Ki in test [10] was 9810.
As to `Cc1c(C(=O)c2cccc3ccccc23)c2cccc3c2n1[C@H](CN1CCOCC1)CO3`, the Intrinsic activity in test [8] stood at 190%.
Regarding `Cc1ccc2c(c1)oc1c(C(=O)N[C@@H]3CC4CC([C@H]3C)C4(C)C)nn(-c3ccc(Cl)cc3Cl)c12` (stereo not given in full), in [2], the Ratio Ki amounted to 648. Besides, the Ki in test [4] was determined as 2400 nM; in [7], 3.7 nM. Moreover, the Intrinsic activity result in test [11] is “inactive”. The Intrinsic activity in [12] turned out to be 205%.
Taken in the same sequence, the figures for `Cc1ccc2c(c1)oc1c(C(=O)N[C@@H]3C[C@H](C)CC[C@H]3C(C)C)nn(-c3ccc(Cl)cc3Cl)c12` were 16.6, 38.2 nM, 2.3 nM, “inactive” and 193%.
`Cc1ccc2c(c1)oc1c(C(=O)NC34CC5CC(CC(C5)C3)C4)nn(-c3ccc(Cl)cc3Cl)c12`: the Intrinsic activity in test [8] turned out to be 175%. In test [2], the Ratio Ki worked out at 13. In addition, the Intrinsic activity result in test [9] is “inactive”.
Regarding `Cc1ccc2c(c1)oc1c(C(=O)NC3C4CC5CC(C4)CC3C5)nn(-c3ccc(Cl)cc3Cl)c12` (stereo not given), the Intrinsic activity result in test [1] is “inactive”. Also, the Ratio Ki in test [2] amounted to 30.7. The Intrinsic activity in test [3] is 187%.
Taken in the same sequence, the figures for `Cc1ccc2c(c1)oc1c(C(=O)NC3CCCCC3)nn(-c3ccc(Cl)cc3Cl)c12` were “inactive”, 79.9 and 196%.
For the compound `Cc1ccc2c(c1)oc1c(C(=O)NN3CCCC3)nn(-c3ccc(Cl)cc3Cl)c12`, the Intrinsic activity in test [8] turned out to be 185%. In addition, in [2], the Ratio Ki is 92.3. Further, in test [9], the Intrinsic activity entry was “inactive”.
